Assay outcomes: PubChem BioAssay, Broad Institute
MLL AF4-AF9 inh: MLL-AF4/AF9 protein interaction inhibition. AlphaScreen, biotin-AF4 peptide binding to FLAG-AF9. inhibition, % at 10 µM. hit rate 0.47% among 350,000;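 active = every replicate reaching a set inhibition limit, whatever the replicate mean, cut at about 25% in these data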;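 note: 0% = plate neutral control median and 100% = total signal loss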
Target sequence (P42568 whole entry, looked up): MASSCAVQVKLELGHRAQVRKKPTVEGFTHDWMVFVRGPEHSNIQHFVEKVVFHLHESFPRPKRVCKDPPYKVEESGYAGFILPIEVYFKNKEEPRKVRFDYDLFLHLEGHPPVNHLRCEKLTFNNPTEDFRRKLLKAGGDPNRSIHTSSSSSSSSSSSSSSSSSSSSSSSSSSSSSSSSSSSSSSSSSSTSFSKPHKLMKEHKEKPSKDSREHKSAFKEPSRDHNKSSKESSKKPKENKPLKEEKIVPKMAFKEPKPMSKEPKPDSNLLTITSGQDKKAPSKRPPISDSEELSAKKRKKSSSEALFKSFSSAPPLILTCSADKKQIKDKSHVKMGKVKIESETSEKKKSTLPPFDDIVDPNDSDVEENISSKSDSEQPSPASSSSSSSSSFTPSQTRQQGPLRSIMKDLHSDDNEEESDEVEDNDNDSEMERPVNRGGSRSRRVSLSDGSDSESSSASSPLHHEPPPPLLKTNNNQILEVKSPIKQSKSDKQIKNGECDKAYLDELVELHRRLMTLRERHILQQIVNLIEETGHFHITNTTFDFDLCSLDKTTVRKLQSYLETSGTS
Xi reactivation: activators of X-chromosome reactivation in mouse fibroblasts; activation, % at 7.58 µM; hit rate 0.055% among 360,000; XiGFP mouse fibroblasts, % GFP-positive cells imaging, 3 d; cells co-treated with 5-aza-dC sensitizer; scaled so ellipticine positive control = 100%; AID 743238;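 active = mean normalized replicate activation at least 10% and every replicate at or above 10%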;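 note: 0% = median of on-plate neutral control wells and 100% = ellipticine 6 µM median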
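assay system = SV40-immortalized XiGFP fibroblast cells, line 68-5-11 | buffer or medium = DMEM plus 5-aza-dC sensitizer | doses = single-point pinned compound dosing | times = 3-day compound exposure, then 15 min fixation at room temperature | benchmarks = positive control ellipticine, 6 µM final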
PGC1a acetyl inh: modulators of PGC1a acetylation | U2OS PGC1a acetylation, AlphaScreen anti-acetyl-lysine; with virally co-expressed GCN5 acetyltransferase | inhibition, % at 15.6 µM | hit rate 0.17% among 350,000;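 active = every replicate shows inhibition of at least 40%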;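 note: 0% = neutral control wells and 100% = positive control wells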
GSIS activator: primary screen for activators of insulin secretion dependent on glucose, INS-1E cells, GLuc reporter luminescence; hit rate 0.61% among 370,000; activation, % at 16.6 µM; INS-1E GLuc reporter insulin secretion, 2-3 h; AID 743287;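 active = lowest replicate activation of at least 40%, so every replicate reaches that level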;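 note: 0% = median of neutral control wells and 100% = median of IBMX positive control wells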
EWS-Fli inh: EWS/Fli transcriptional activity inhibition; A673 NR0B1-luciferase reporter, viability-normalised; inhibition, % at 12.6 µM; hit rate 0.67% among 350,000; AID 651661;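 active = mean inhibition of at least 50% after viability correction, with every replicate also passing that limit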;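 note: firefly luciferase signal divided by Alamar Blue viability fluorescence both relative to DMSO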
PAX8 inh HTS: lowers PAX8-driven luciferase in RMG-I cells. RMG-I TPO-luciferase reporter, SteadyGlo, 24 h. hit rate 1.2% among 360,000. inhibition, % at 12.6 µM. AID 652154;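 active = mean replicate inhibition at least 60% with every replicate also reaching 60%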;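 note: luciferase light reporting Pax8 driven TPO promoter activity; plate controls were median of neutral control wells for no effect and mitoxantrone controls for full effect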
Active calls of the source: *; ? = inconclusive; . = not tested or not shown. Sampled rows, rich in hits. Any-hit rate of the full collection: about 2.1%.

SMILES | MLL AF4-AF9 inh | Xi reactivation | PGC1a acetyl inh | GSIS activator | EWS-Fli inh | PAX8 inh HTS
COc1cc(/C=C/C(=O)O)ccc1O | -4.5 | . | 5.5 | . | -5.8 | .
Nc1ccc2c(c1)C(=O)C(=O)c1ccccc1-2 | . | . | 106.9* | . | . | .
CN(c1ccccc1)S(=O)(=O)c1ccc(NC(=O)c2ccccc2)cc1 | . | -0.1 | . | -25.8 | . | -17.9
CCOC(=O)c1cc([N+](=O)[O-])c([N+](=O)[O-])cc1NC(C)=O | -13.0 | 1.7 | -1.6 | 60.7* | 62.5* | 23.3
COCC(=O)N(C)C[C@H]1Oc2ncc(C#CC(C)(C)O)cc2C(=O)N([C@@H](C)CO)C[C@@H]1C | . | 0.0 | -3.0 | 5.4 | -7.3 | -26.4
COc1ccc(-c2nc(-c3cccnc3)no2)cc1OC | . | -0.1 | -0.2 | 57.7* | -107.1 | -158.8
O=C(Cc1ccccn1)NCC[C@@H]1CC[C@@H](NC(=O)Nc2ccc(C(F)(F)F)cc2)[C@@H](CO)O1 | 2.8 | 0.1 | 45.5* | -1.5 | -13.9 | 68.7*
O=C(CC1CC1)Nc1ccc2c(c1)[C@H]1C[C@H](CC(=O)NC3CCCCC3)O[C@H](CO)[C@H]1O2 | -1.3 | 0.0 | -4.5 | 0.5 | 2.3 | 8.4
COc1cc([C@@H]2c3cc4c(cc3[C@@H](O[C@@H]3O[C@@H]5CO[C@@H](C)O[C@H]5[C@H](O)[C@H]3O)[C@H]3COC(=O)[C@H]23)OCO4)cc(OC)c1O | -1.4 | 0.3 | -16.7 | . | 53.9* | 28.2
Cc1ccc(S(=O)(=O)Nc2ccc3c(c2)C(=O)N([C@@H](C)CO)C[C@@H](C)[C@@H](CN(C)Cc2ccc(Cl)c(Cl)c2)OCCCC[C@@H](C)O3)cc1 | 7.8 | 0.1 | -13.4 | -9.4 | -14.9 | 96.3*
C[C@H](CO)N1C[C@H](C)[C@@H](CN(C)Cc2ccc(-c3ccccc3)cc2)Oc2ccc(NS(=O)(=O)c3ccc(F)cc3)cc2CC1=O | . | -1.2 | 1.9 | -9.3 | 11.8 | 75.6*
COc1ccc(COc2ccccc2C(=O)NCc2ccccc2)cc1F | . | 23.3* | . | -38.9 | . | 11.3
C[C@@H]1CN([C@H](C)CO)C(=O)Cc2cc(NS(=O)(=O)c3ccc(Cl)cc3)ccc2O[C@@H]1CN(C)Cc1ccc(C(F)(F)F)cc1 | -0.2 | -0.4 | -13.5 | -17.6 | -0.8 | -0.4
O=C(C#Cc1cccc([N+](=O)[O-])c1)c1ccccc1 | . | . | 16.8 | . | . | .
CCNC1=C(Cl)C(=O)c2ccccc2C1=O | 12.3 | . | -6.1 | . | . | .
O=C(C[C@H]1C=C[C@@H](NC(=O)Cc2ccccn2)[C@@H](CO)O1)NCCc1ccccc1 | -4.9 | 0.3 | 1.9 | 10.9 | -1.6 | .
C[C@H](CO)N1C[C@H](C)[C@@H](CN(C)S(C)(=O)=O)Oc2ccc(NS(=O)(=O)c3ccc(Cl)cc3)cc2CC1=O | 0.2 | 0.0 | 1.0 | 4.8 | -7.3 | 2.7
C[C@@H]1CN([C@@H](C)CO)C(=O)c2cc(C3=CCCC3)cnc2O[C@H]1CN(C)Cc1ccc(C(=O)O)cc1 | -2.5 | -1.2 | 11.6 | 20.0 | -2.7 | -5.3
C[C@H]1CCCCO[C@H](CN(C)Cc2ccncc2)[C@@H](C)CN([C@@H](C)CO)C(=O)c2cc(NC(=O)Nc3ccc(F)cc3)ccc2O1 | . | 0.2 | -13.2 | -19.6 | 7.2 | -6.7
O=C(Nc1ncc(Cc2ccc(SC(F)F)cc2)s1)c1ccc(OC(F)F)cc1 | -15.5 | 3.4 | . | . | 52.7* | ?
CC=Cc1ccc2n(c1=O)C[C@@H]1[C@@H](CO)[C@H](C(=O)N3CCN(C)CC3)N(Cc3ccccc3OC)[C@H]21 (mixture of isomers) | -1.5 | 0.3 | . | 23.2 | 2.7 | .
CNc1nc(Nc2ccc(Br)cc2)nc(N)c1[N+](=O)[O-] | . | 0.1 | . | 49.7* | . | -19.5
COc1ccc2c3c([nH]c2c1)[C@H](CO)N(S(=O)(=O)c1cn(C)cn1)CC31CCN(Cc2ccccc2F)CC1 | 8.6 | 0.2 | 3.2 | -0.3 | 2.2 | .
CN(C)c1ccc(/C=C2\SC(N3CCCCC3)=NC2=O)cc1 | 4.4 | 0.6 | -1.7 | -19.5 | 51.5* | -18.0
CN(C)C(=O)C[C@@H]1C=C[C@@H](NC(=O)Nc2cccc(F)c2)[C@@H](CO)O1 | -1.7 | 0.0 | -10.2 | 2.4 | 0.8 | -7.3
SMILES | MLL AF4-AF9 inh | Xi reactivation | PGC1a acetyl inh | GSIS activator | EWS-Fli inh | PAX8 inh HTS
O=C(Nc1ccc(F)cc1)N1CCCCN2[C@H](CO)[C@@H](c3ccc(C4=CCCCC4)cc3)[C@H]2C1 | 17.0 | 0.1 | 2.7 | -1.2 | ? | 73.6*
Cc1ccc(F)c([C@H]2C3C=CCC(c4ccccc4)C3C(=O)N2Cc2ccccc2)c1 (some centres undefined) | 50.2* | 0.0 | . | -3.7 | 21.9 | 3.9
COc1cccc(C(=O)Nc2nc3ccccc3s2)c1 | 0.0 | 0.1 | -9.0 | -7.6 | -57.9 | -120.0
C[C@@H]1CN([C@@H](C)CO)C(=O)Cc2cc(NC(=O)NC3CCCCC3)ccc2O[C@H]1CN(C)C(=O)Nc1cccc2ccccc12 | 0.2 | -0.8 | -3.7 | -8.4 | 10.7 | 20.3
Clc1ccccc1/C=C/c1nc(-c2ccccn2)no1 | 1.9 | -0.1 | 5.9 | -7.8 | 66.6* | 44.7
Cn1c(CCN2CCCC2)nc2cc(NS(=O)(=O)c3ccc(Cl)cc3)ccc21 | 6.2 | 0.1 | 9.4 | -20.6 | 28.8 | 100.6*
Cc1cc(C(=O)Nc2cccc3c2O[C@H](CN(C)S(=O)(=O)c2cccs2)[C@H](C)CN([C@H](C)CO)C3=O)n(C)n1 | -15.4 | -0.1 | 0.0 | 0.0 | 3.8 | .
C/C(=N\NC(=O)CSCc1ccccc1Cl)c1cc(O)ccc1O | 25.5* | 0.1 | . | -1.1 | 40.2 | 26.1
O=C(Nc1nc(-c2cccs2)c(-c2cccs2)s1)C1(c2ccccc2)CC1 | -2.3 | 0.0 | 2.7 | 5.9 | 5.1 | 102.4*
COc1ccc(-c2nc(CCNC(=O)c3ccco3)cs2)cc1OC | -4.1 | 0.0 | 1.9 | 88.6* | -6.0 | -25.1
COc1ccc(S(=O)(=O)N2CCCCC2)cc1NC(=O)C1CC1C (centres undefined) | 0.1 | 0.0 | . | 40.5* | -1.4 | -6.1
CO[C@@H]1CN(C)C(=O)c2ccc(NC(=O)C3CCC3)cc2OC[C@H](C)N(C(=O)NC(C)C)C[C@@H]1C | -0.5 | 0.2 | -3.5 | 7.6 | 1.6 | .
